# pEC50: −log10 of the molar value.
# Key:
# SARS-CoV-2 [1] = assay: Antiviral activity against SARS-CoV-2 nCoV-2019BetaCoV/Wuhan/WIV04/ infected in African green monkey Vero E6 cells assessed as inhibition of viral replication at 5 uM when host cells were pretreated for 1 hr followed by viral infection then followed by removal of infected supernatant and subsequent culture addition with fresh compounds and measured after 24 hrs by qRT-PCR method relative to control; format: functional; settings: Severe acute respiratory syndrome coronavirus 2, nCoV-2019BetaCoV/Wuhan/WIV04/, Vero C1008, time 25 hrs
# SARS-CoV-2 [2] = assay: Antiviral activity against SARS-CoV-2 nCoV-2019BetaCoV/Wuhan/WIV04/ infected in African green monkey Vero E6 cells assessed as inhibition of viral replication when host cells were pretreated for 1 hr followed by viral infection then followed by removal of infected supernatant and subsequent culture addition with fresh compounds and measured after 24 hrs by qRT-PCR method; format: functional, organism-based; settings: Severe acute respiratory syndrome coronavirus 2, nCoV-2019BetaCoV/Wuhan/WIV04/, Vero C1008
# Vero C1008 = assay: Cytotoxicity against African green monkey Vero E6 cells by CCK8 assay; format: cell-based; settings: chlorocebus sabaeus
# In short: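 Vero E6 cell viability was read by CCK-8 colorimetric assay.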
# SARS-CoV-2 [3] = assay: Antiviral activity against SARS-CoV-2 nCoV-2019BetaCoV/Wuhan/WIV04/ infected in African green monkey Vero E6 cells assessed as inhibition of viral replication at 10 uM when host cells were pretreated for 1 hr followed by viral infection then followed by removal of infected supernatant and subsequent culture addition with fresh compounds and measured after 24 hrs by qRT-PCR method relative to control; format: functional; settings: Severe acute respiratory syndrome coronavirus 2, nCoV-2019BetaCoV/Wuhan/WIV04/, Vero C1008, time 25 hrs
# [4] = Stability of compound in stimulated intestinal fluid assessed as parent compound remaining measured after 4 hrs by HPLC analysis; format: ADME; settings: simulated intestinal fluid, read-out: Stabilty
# In short: (§1)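 Compound solution was diluted into artificial gastric or intestinal juice and incubated at 37 °C. Samples were taken at 0, 1, 2, 3, 4, 6 and 24 h and quenched with ice-cold acetonitrile. After centrifugation, supernatants were analysed by HPLC.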
# [5] = Stability of compound in stimulated gastric fluid incubated for 24 hrs by HPLC analysis; format: ADME; settings: simulated gi fluid; in short: as §1
# [6] = Half life in CD-1 mouse at 50 mg/kg, po by LC-MS/MS analysis; format: ADME, organism-based; settings: in vivo
# In short: (§2)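 Mice were fasted 12 h. Dosing was 50 mg/Kg orally or 25 mg/Kg intravenously, in DMSO-ethanol-PEG300-saline (5/5/40/50, v/v/v/v). Blood was drawn from the femoral vein into heparinized tubes at several post-dose times, and analytes were measured by LC-MS/MS.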
# [7] = AUClast in CD-1 mouse at 50 mg/kg, po by LC-MS/MS analysis; format: ADME, organism-based; set-up: route oral, time 0 - last, dose 50 mg/kg; settings: in vivo; in short: as §2
# [8] = AUClast in CD-1 mouse at 25 mg/kg, iv by LC-MS/MS analysis; format: ADME, organism-based; set-up: route intravenous, time 0 - last, dose 25 mg/kg; settings: in vivo; in short: as §2
# [9] = Half life in CD-1 mouse at 25 mg/kg, iv by LC-MS/MS analysis; format: ADME, organism-based; settings: in vivo; for half-life: CD-1, mouse; in short: as §2
# [10] = Cmax in CD-1 mouse at 50 mg/kg, po by LC-MS/MS analysis; format: ADME, organism-based; set-up: route oral, dose 50 mg/kg; settings: in vivo; in short: as §2
# [11] = Tmax in CD-1 mouse at 50 mg/kg, po by LC-MS/MS analysis; format: ADME, organism-based; settings: in vivo; in short: as §2
# [12] = Observed MRT infinity in CD-1 mouse at 25 mg/kg, iv by LC-MS/MS analysis; format: ADME, organism-based; settings: in vivo; for MRT inf: CD-1, mouse; in short: as §2
# [13] = Oral bioavailability in CD-1 mouse at 50 mg/kg by LC-MS/MS analysis; format: ADME, organism-based; settings: in vivo; in short: as §2
# [14] = Observed MRT infinity in CD-1 mouse at 50 mg/kg, po by LC-MS/MS analysis; format: ADME, organism-based; settings: in vivo; in short: as §2
# [15] = Observed volume of distribution at steady state in CD-1 mouse at 25 mg/kg, iv by LC-MS/MS analysis; format: ADME, organism-based; settings: in vivo; for Vd: CD-1, mouse, read-out: Vdss; in short: as §2
# [16] = Acute toxicity in po dosed ICR mouse assessed as maximum tolerated dose measured after 7 days; format: organism-based; settings: in vivo, time 7 day
# In short: (§3)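 Male ICR mice (28–36 g), 3 per group, were fasted 16 h. Each got one oral gavage dose of 50, 100, 200, 500 or 1000 mg/kg in 5% DMSO, 5% Solution Hs15 and 90% saline. Clinical signs, body weight and food consumption were followed for 7 days, and animals were sacrificed on day 8.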
# [17] = Acute toxicity in ICR mouse assessed as effect on body weight at 100 to 1000 mg/kg, po via gavage and measured after 7 days; format: organism-based; settings: in vivo, 168 h, dose 100-1000 mg/kg, time 7 day; in short: as §3
# [18] = Acute toxicity in ICR mouse assessed as effect on organ weight at 100 to 1000 mg/kg, po via gavage and measured after 7 days; format: organism-based; settings: in vivo, 168 h, dose 100-1000 mg/kg, time 7 day
smiles,measurement,setting,value
Nc1ncnn2c([C@@H]3O[C@H](CO)[C@@H](O)[C@H]3F)ccc12,inhibition at 5 µM,SARS-CoV-2 [1],< 10%
CCC(CC)COC(=O)[C@H](C)N[P@](=O)(OC[C@H]1O[C@@](C#N)(c2ccc3c(N)ncnn23)[C@H](O)[C@@H]1O)Oc1ccccc1,inhibition at 5 µM,SARS-CoV-2 [1],65%
same,pEC50,SARS-CoV-2 [2],5.70
Nc1ncnn2c([C@@H]3O[C@H](CO)[C@@H](O)[C@H]3O)ccc12,Activity,Vero C1008,Toxic
N#C[C@@]1(c2cc(F)c3c(N)ncnn23)O[C@H](CO)[C@@H](O)[C@H]1O,inhibition at 5 µM,SARS-CoV-2 [1],80%
same,pEC50,SARS-CoV-2 [2],5.48
same,inhibition at 10 µM,SARS-CoV-2 [3],97%
CC(=O)[C@@]1(c2ccc3c(N)ncnn23)O[C@H](CO)[C@@H](O)[C@H]1O,inhibition at 5 µM,SARS-CoV-2 [1],< 10%
CCCCCOC(=O)Nc1ncnn2c([C@]3(C#N)O[C@H](CO)[C@@H](O)[C@H]3O)ccc12,inhibition at 10 µM,SARS-CoV-2 [3],65%
CC(C)C(=O)O[C@H]1[C@@H](OC(=O)C(C)C)[C@](C#N)(c2ccc3c(N)ncnn23)O[C@@H]1CO,inhibition at 5 µM,SARS-CoV-2 [1],99%
Nc1ncnn2c([C@]3(CO)O[C@H](CO)[C@@H](O)[C@H]3O)ccc12,inhibition at 5 µM,SARS-CoV-2 [1],< 10%
N#C[C@@]1(c2cc(I)c3c(N)ncnn23)O[C@H](CO)[C@@H](O)[C@H]1O,inhibition at 5 µM,SARS-CoV-2 [1],< 10%
CC(C)[C@H](N)C(=O)OC[C@H]1O[C@@](C#N)(c2ccc3c(N)ncnn23)[C@H](O)[C@@H]1O,remaining at 4 h,[4],9%
same,Stabilty,[5],Stable
OC[C@H]1O[C@@H](c2ccc3c(NO)ncnn23)[C@H](O)[C@@H]1O,inhibition at 5 µM,SARS-CoV-2 [1],< 10%
CC(C)C(=O)OC[C@H]1O[C@@](C#N)(c2ccc3c(N)ncnn23)[C@H](O)[C@@H]1OC(=O)C(C)C,inhibition at 5 µM,SARS-CoV-2 [1],99%
N#Cc1cc([C@]2(C#N)O[C@H](CO)[C@@H](O)[C@H]2O)n2ncnc(N)c12,inhibition at 5 µM,SARS-CoV-2 [1],< 10%
CO[C@@H]1[C@H](O)[C@@H](CO)O[C@@]1(C#N)c1ccc2c(N)ncnn12,inhibition at 5 µM,SARS-CoV-2 [1],< 10%
Br.CC(C)C(=O)OC[C@H]1O[C@@](C#N)(c2ccc3c(N)ncnn23)[C@H](OC(=O)C(C)C)[C@@H]1OC(=O)C(C)C,half-life,[6],163 min
same,AUC(0-t),[7],7110 ng·h/mL
same,AUC(0-t),[8],3600 ng·h/mL
same,half-life,[9],149 min
C=C(C)[C@@]1(c2ccc3c(N)ncnn23)O[C@H](CO)[C@@H](O)[C@H]1O,inhibition at 5 µM,SARS-CoV-2 [1],< 10%
NC(=O)[C@@]1(c2ccc3c(N)ncnn23)O[C@H](CO)[C@@H](O)[C@H]1O,inhibition at 5 µM,SARS-CoV-2 [1],< 10%
CC(C)[C@H](N)C(=O)O[C@H]1[C@@H](O)[C@](C#N)(c2ccc3c(N)ncnn23)O[C@@H]1CO.Cl.Cl,Cmax,[10],1510 ng/mL
same,half-life,[6],103 min
same,remaining at 4 h,[4],34%
same,AUC(0-t),[7],2980 ng·h/mL
same,AUC(0-t),[8],5420 ng·h/mL
same,t1/2,"[9]; mouse, 25 mg/kg",36.6 min
same,Tmax,[11],49.8 min
same,MRT,"[12]; mouse, 25 mg/kg",46.8 min
same,F,[13],27.5%
same,inhibition at 5 µM,SARS-CoV-2 [1],99%
same,MRT inf,[14],2.76 h
same,Stabilty,[5],Stable
same,Vdss,"[15]; mouse, 25 mg/kg",3.86 L/kg
same,pEC50,SARS-CoV-2 [2],6.96
CC(C)C(=O)O[C@H]1[C@@H](O)[C@](C#N)(c2ccc3c(N)ncnn23)O[C@@H]1CO,Cmax,[10],7880 ng/mL
same,half-life,[6],66.6 min
same,remaining at 4 h,[4],100%
same,AUC(0-t),[7],14600 ng·h/mL
same,AUC(0-t),[8],10200 ng·h/mL
same,half-life,[9],49.8 min
same,Tmax,[11],19.8 min
same,MRT inf,[12],1.07 h
same,F,[13],71.6%
same,inhibition at 5 µM,SARS-CoV-2 [1],99%
same,MRT inf,[14],1.82 h
same,Stabilty,[5],Stable
same,Vd,[15],2.59 L/kg
same,pEC50,SARS-CoV-2 [2],6.60
N#C[C@@]1(c2ccc3c(O)ncnn23)O[C@H](CO)[C@@H](O)[C@H]1O,inhibition at 5 µM,SARS-CoV-2 [1],< 10%
Nc1ncnn2c([C@@H]3O[C@H](CO)[C@@H](O)C3(F)F)ccc12,inhibition at 5 µM,SARS-CoV-2 [1],< 10%
CCC(CC)COC(=O)[C@H](C)N[P@](=O)(OC[C@H]1O[C@@](C#N)(c2cc(F)c3c(N)ncnn23)[C@H](O)[C@@H]1O)Oc1ccccc1,inhibition at 10 µM,SARS-CoV-2 [3],82%
N#C[C@@]1(c2cc(Cl)c3c(N)ncnn23)O[C@H](CO)[C@@H](O)[C@H]1O,inhibition at 5 µM,SARS-CoV-2 [1],< 10%
N#C/C=C/[C@@]1(c2ccc3c(N)ncnn23)O[C@H](CO)[C@@H](O)[C@H]1O,inhibition at 5 µM,SARS-CoV-2 [1],< 10%
N#C[C@@]1(c2ccc3c(N)ncnn23)O[C@H](CO)[C@@H](O)[C@H]1O [GS-441524],inhibition at 5 µM,SARS-CoV-2 [1],99%
same,pEC50,SARS-CoV-2 [2],6.32
CC(C)C(=O)OC[C@H]1O[C@@](C#N)(c2ccc3c(N)ncnn23)[C@H](O)[C@@H]1O [OBELDESIVIR],Cmax,[10],6680 ng/mL
same,half-life,[6],148 min
same,remaining at 4 h,[4],2%
same,AUC(0-t),[7],13800 ng·h/mL
same,AUC(0-t),[8],7980 ng·h/mL
same,half-life,[9],286 min
same,Tmax,[11],25.2 min
same,MRT inf,[12],1.33 h
same,F,[13],86.6%
same,inhibition at 5 µM,SARS-CoV-2 [1],99%
same,MRT inf,[14],2.16 h
same,Stabilty,[5],Stable
same,Vd,[15],4.17 L/kg
same,pEC50,SARS-CoV-2 [2],6.64
same,MTD at 168 h,[16],1000 mg/kg
same,Activity,[17],Non-Toxic
same,Activity,[18],Non-Toxic

# Source: ChEMBL document CHEMBL4823313 (Bioorg Med Chem, 2021)
